Legend:
P388 [1] = assay: Antitumor activity against mouse P388 cells allografted in male CDF1 mouse assessed as change in body weight at 50 mg/kg, ip administered daily for 9 days as saline with Tween-80 solution starting 24 hrs after tumor inoculation; assay type: functional; settings: route intraperitoneal
Outline: (§1)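 Ascitic fluid carrying P388 cells was inoculated ip. Compound was given ip in nine daily doses, starting 24 h after inoculation, in Klucel (hydroxypropylcellulose) suspension or in saline with Tween-80. Body-weight difference (treated minus control) was recorded on day 5. Survival was scored as %T/C of median survival time, and 30-day survival counted as cure.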

Mus musculus [2] = assay: Toxicity in male CDF1 mouse allografted with mouse P388 cells assessed as animal survival at 25 mg/kg, ip administered daily for 9 days as saline with Tween-80 solution starting 24 hrs after tumor inoculation; assay type: organism-based; design: dose 25 mg/kg, route intraperitoneal; settings: in vivo
Outline: (§2)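 P-388 leukemia ascitic fluid implanted ip. Compound dosed ip in saline with Tween-80 vehicle, once daily for nine doses from 24 h after tumor inoculation. Acute toxicity scored as toxicity-day survivors per group. Survival was followed up to 30 days, with 30-day survival counted as "cure". Follows NCI screening protocols.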

P388 [3] = assay: Antitumor activity against mouse P388 cells allografted in male CDF1 mouse assessed as change in body weight at 25 mg/kg, ip administered daily for 9 days as saline with Tween-80 solution starting 24 hrs after tumor inoculation; assay type: functional; settings: route intraperitoneal; outline: as §1
P388 [4] = assay: Antitumor activity against mouse P388 cells allografted in female CDF1 mouse assessed as change in body weight at 200 mg/kg, ip administered daily for 9 days as saline with Tween-80 solution starting 24 hrs after tumor inoculation; assay type: functional; settings: route intraperitoneal; outline: as §1
Mus musculus [5] = assay: Toxicity in male CDF1 mouse allografted with mouse P388 cells assessed as animal survival at 6.25 mg/kg, ip administered daily for 9 days as saline with Tween-80 solution starting 24 hrs after tumor inoculation; assay type: organism-based; design: dose 6.25 mg/kg, route intraperitoneal; settings: in vivo; outline: as §2
Mus musculus [6] = assay: Toxicity in female CDF1 mouse allografted with mouse P388 cells assessed as animal survival at 25 mg/kg, ip administered daily for 9 days as saline with Tween-80 solution starting 24 hrs after tumor inoculation; assay type: organism-based; design: dose 25 mg/kg, route intraperitoneal; settings: in vivo; outline: as §2
Mus musculus [7] = assay: Toxicity in female CDF1 mouse allografted with mouse P388 cells assessed as animal survival at 400 mg/kg, ip administered daily for 9 days as saline with Tween-80 solution starting 24 hrs after tumor inoculation; assay type: organism-based; design: dose 400 mg/kg, route intraperitoneal; settings: in vivo; outline: as §2
Mus musculus [8] = assay: Toxicity in female CDF1 mouse allografted with mouse P388 cells assessed as animal survival at 12.5 mg/kg, ip administered daily for 9 days as saline with Tween-80 solution starting 24 hrs after tumor inoculation; assay type: organism-based; design: dose 12.5 mg/kg, route intraperitoneal; settings: in vivo; outline: as §2
P388 [9] = assay: Antitumor activity against mouse P388 cells allografted in female CDF1 mouse assessed as change in body weight at 12.5 mg/kg, ip administered daily for 9 days as saline with Tween-80 solution starting 24 hrs after tumor inoculation; assay type: functional; settings: route intraperitoneal; outline: as §1
P388 [10] = assay: Antitumor activity against mouse P388 cells allografted in female CDF1 mouse assessed as change in body weight at 100 mg/kg, ip administered daily for 9 days as saline with Tween-80 solution starting 24 hrs after tumor inoculation; assay type: functional; settings: route intraperitoneal; outline: as §1
P388 [11] = assay: Antitumor activity against mouse P388 cells allografted in male CDF1 mouse assessed as disease cures by measuring 30-days host survival at 25 mg/kg, ip administered daily for 9 days as saline with Tween-80 solution starting 24 hrs after tumor inoculation relative to control; assay type: functional; settings: route intraperitoneal
Outline: (§3)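 P388 ascitic cell inoculum given ip to CDF1 mice of the sex in each line. Nine daily ip doses in saline with Tween-80 as vehicle, starting 24 h after inoculation. Median survival time expressed as %T/C (>125 significant); "cure" defined as 30-day survival.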

P388 [12] = assay: Antitumor activity against mouse P388 cells allografted in female CDF1 mouse assessed as disease cures by measuring 30-days host survival at 12.5 mg/kg, ip administered daily for 9 days as saline with Tween-80 solution starting 24 hrs after tumor inoculation relative to control; assay type: functional; settings: route intraperitoneal; outline: as §3
P388 [13] = assay: Antitumor activity against mouse P388 cells allografted in male CDF1 mouse assessed as disease cures by measuring 30-days host survival at 6.25 mg/kg, ip administered daily for 9 days as saline with Tween-80 solution starting 24 hrs after tumor inoculation relative to control; assay type: functional; settings: route intraperitoneal; outline: as §3
Mus musculus [14] = assay: Toxicity in female CDF1 mouse allografted with mouse P388 cells assessed as animal survival at 6.25 mg/kg, ip administered daily for 9 days as saline with Tween-80 solution starting 24 hrs after tumor inoculation; assay type: organism-based; design: dose 6.25 mg/kg, route intraperitoneal; settings: in vivo; outline: as §2
P388 [15] = assay: Antitumor activity against mouse P388 cells allografted in female CDF1 mouse assessed as change in body weight at 6.25 mg/kg, ip administered daily for 9 days as saline with Tween-80 solution starting 24 hrs after tumor inoculation; assay type: functional; settings: route intraperitoneal; outline: as §1
P388 [16] = assay: Antitumor activity against mouse P388 cells allografted in male CDF1 mouse assessed as disease cures by measuring 30-days host survival at 12.5 mg/kg, ip administered daily for 9 days as saline with Tween-80 solution starting 24 hrs after tumor inoculation relative to control; assay type: functional; settings: route intraperitoneal; outline: as §3
P388 [17] = assay: Antitumor activity against mouse P388 cells allografted in female CDF1 mouse assessed as disease cures by measuring 30-days host survival at 25 mg/kg, ip administered daily for 9 days as saline with Tween-80 solution starting 24 hrs after tumor inoculation relative to control; assay type: functional; settings: route intraperitoneal; outline: as §3
P388 [18] = assay: Antitumor activity against mouse P388 cells allografted in female CDF1 mouse assessed as change in body weight at 400 mg/kg, ip administered daily for 9 days as saline with Tween-80 solution starting 24 hrs after tumor inoculation; assay type: functional; settings: route intraperitoneal; outline: as §1
P388 [19] = assay: Antitumor activity against mouse P388 cells allografted in female CDF1 mouse assessed as change in body weight at 25 mg/kg, ip administered daily for 9 days as saline with Tween-80 solution starting 24 hrs after tumor inoculation; assay type: functional; settings: route intraperitoneal; outline: as §1
P388 [20] = assay: Antitumor activity against mouse P388 cells allografted in male CDF1 mouse assessed as change in body weight at 6.25 mg/kg, ip administered daily for 9 days as saline with Tween-80 solution starting 24 hrs after tumor inoculation; assay type: functional; settings: route intraperitoneal; outline: as §1
Mus musculus [21] = assay: Toxicity in female CDF1 mouse allografted with mouse P388 cells assessed as animal survival at 200 mg/kg, ip administered daily for 9 days as saline with Tween-80 solution starting 24 hrs after tumor inoculation; assay type: organism-based; design: dose 200 mg/kg, route intraperitoneal; settings: in vivo; outline: as §2
P388 [22] = assay: Antitumor activity against mouse P388 cells allografted in female CDF1 mouse assessed as disease cures by measuring 30-days host survival at 6.25 mg/kg, ip administered daily for 9 days as saline with Tween-80 solution starting 24 hrs after tumor inoculation relative to control; assay type: functional; settings: route intraperitoneal; outline: as §3
P388 [23] = assay: Antitumor activity against mouse P388 cells allografted in male CDF1 mouse assessed as change in body weight at 12.5 mg/kg, ip administered daily for 9 days as saline with Tween-80 solution starting 24 hrs after tumor inoculation; assay type: functional; settings: route intraperitoneal; outline: as §1
P388 [24] = assay: Antitumor activity against mouse P388 cells allografted in female CDF1 mouse assessed as change in body weight at 50 mg/kg, ip administered daily for 9 days as saline with Tween-80 solution starting 24 hrs after tumor inoculation; assay type: functional; settings: route intraperitoneal; outline: as §1
Mus musculus [25] = assay: Toxicity in male CDF1 mouse allografted with mouse P388 cells assessed as animal survival at 12.5 mg/kg, ip administered daily for 9 days as saline with Tween-80 solution starting 24 hrs after tumor inoculation; assay type: organism-based; design: dose 12.5 mg/kg, route intraperitoneal; settings: in vivo; outline: as §2

CCNC(=O)OCc1c(COC(=O)NCC)c(-c2ccc(Cl)c(Cl)c2)n2c1CCC2
Activity (P388 [1]): -8 g | Activity (Mus musculus [2]): Non-toxic | Activity (P388 [3]): -4.4 g | Activity (P388 [4]): -1.4 g | Activity (Mus musculus [5]): Non-toxic | Activity (Mus musculus [6]): Non-toxic | Activity (Mus musculus [7]): Toxic | Activity (Mus musculus [8]): Non-toxic | Activity (P388 [9]): -1.8 g | Activity (P388 [10]): -3 g | T/C (P388 [11]): 165% | T/C (P388 [12]): 170% | T/C (P388 [13]): 168% | Activity (Mus musculus [14]): Non-toxic | Activity (P388 [15]): -1.8 g | T/C (P388 [16]): 168% | T/C (P388 [17]): 103% | Activity (P388 [18]): -1.4 g | Activity (P388 [19]): -2.4 g | Activity (P388 [20]): -2.1 g | Activity (Mus musculus [21]): Toxic | T/C (P388 [22]): 154% | Activity (P388 [23]): -2.5 g | Activity (P388 [24]): -4.4 g | Activity (Mus musculus [25]): Non-toxic
